In brackets after ≈: the same amount, converted by molar mass.
Tests used:
[1] = cited from earlier work
[2] = Stability in human plasma at 37 °C; format: in vitro ADME
[3] = Solution state pH stability in USP buffers at 37 °C; format: physicochemical; details: for Degradation half-life t½: calculated from k
How it was run: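 Test compound (1 mg/mL acetonitrile stock) added 1:10 to 0.2 M USP buffers (n = 3) in amber vials. Buffers were HCl (pH 2), acid phthalate (pH 3–4), neutralized phthalate (pH 5), phosphate (pH 6–7) and borate (pH 8–10). Incubation at 37 °C, light-protected. Quantified by isocratic C18 HPLC-UV at 300 nm with warfarin IS. Log % remaining plotted against time; half-lives from first-order kinetics.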

[4] = cited from earlier work; remark: listed apart in the source
[5] = Plasma protein binding by ultracentrifugation/ultrafiltration; format: in vitro ADME, human; details: 37 °C
[6] = Solubility in common solvents, shaker method, HPLC; format: physicochemical
[7] = Stability in rat plasma at 37 °C; format: in vitro ADME; details: male, Sprague Dawley

SMILES: Oc1ccc(/C=C/c2cc(O)cc(O)c2)cc1 [resveratrol, trans-3,5,4′-trihydroxystilbene]
- Water solubility [1]: 0.05 mg/mL
- half-life at 50 µg/mL [2]: 54 h
- Original concentration remaining ([3]; acidic and neutral conditions, at 193 h): More than 70%
- Degradation rate constant k ([3]; pH 2, hydrochloric acid buffer 0.2 M): 0.000506 h⁻¹
- Degradation rate constant k ([3]; pH 3, acid phthalate buffer 0.2 M): 0.000353 h⁻¹
- Degradation rate constant k ([3]; pH 4, acid phthalate buffer 0.2 M): 0.000151 h⁻¹
- Degradation rate constant k ([3]; pH 5, neutralized phthalate buffer 0.2 M): 0.00011 h⁻¹
- Degradation rate constant k ([3]; pH 6, phosphate buffer 0.2 M): 0.000147 h⁻¹
- Degradation half-life t½ ([3]; pH 6, phosphate buffer 0.2 M): 195.5 days
- Degradation rate constant k ([3]; pH 7, phosphate buffer 0.2 M): 0.00247 h⁻¹
- Resveratrol remaining ([3]; pH 8, 9 or 10, at 50 and 80 h): Less than 2%
- Degradation rate constant k ([3]; pH 8, borate buffer 0.2 M): 0.0488 h⁻¹
- Degradation rate constant k ([3]; pH 9, borate buffer 0.2 M): 0.4000 h⁻¹
- Degradation half-life t½ ([3]; pH 9, borate buffer 0.2 M): 0.0722 days
- Degradation rate constant k ([3]; pH 10, borate buffer 0.2 M): 0.0335 h⁻¹
- pKa1 [4]: 8.8
- pKa2 [4]: 9.8
- pKa3 [4]: 11.4
- Bound fraction (%) ±standard deviation (n = 6) ([5]; human plasma spiked at 5 µg/mL): 98.2 ± 0.41%
- Bound fraction (%) ±standard deviation (n = 6) ([5]; human plasma spiked at 12.5 µg/mL): 98.5 ± 0.23%
- Bound fraction (%) ±standard deviation (n = 6) ([5]; human plasma spiked at 25 µg/mL): 98.3 ± 0.33%
- Plasma protein binding (mean) ([5]; human plasma, over 5, 12.5 and 25 µg/mL): 98%
- fraction unbound at 30 min ([5]; human, human plasma, Plasma protein binding (mean), over 5, 12.5 and 25 µg/mL): 0.017
- Solubility ([6]; PEG-400, room temperature (25 °C), mean, n = 3): 373.85 mg/mL (≈ 1640 mM)
- Solubility in words ([6]; water): not soluble
- half-life at 50 µg/mL [7]: 25 h

From paper PMC4427559 (Drug development and industrial pharmacy, 2015)
